Source: PubChem BioAssay (Broad Institute)
Shown are actives, neighbours in structure and some others; about 2.5% of the full set was active somewhere.
Env fusion inh – inhibitors of HIV Env-mediated cell fusion; HeLa-JRFL Env/CEM21 cell fusion, luciferase; inhibition, % at 12.3 µM; 360,000 compounds, 1.1% hits; AID 651610;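 active = mean replicate inhibition score of at least 50 and every replicate individually at or above 50; inconclusive = only one of the two criteria met; inactive = mean below 50 and not all replicates reaching 50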;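 note: 0% = plate neutral controls and 100% = maraviroc near 300 nM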
FN deposition inh – fibronectin deposition inhibition; AH1F fibroblasts, Alexa488-fibronectin deposition fluorescence, overnight; AID 743247; inhibition, % at 12.6 µM; 350,000 compounds, 0.086% hits;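 active = mean inhibition across replicates of 30% or more, regardless of how many single replicates reach that level; inconclusive = mean under 30% yet at least half of replicates reach 30%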;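 note: positive control wells lacked labelled fibronectin entirely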
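Assay system: AH1F fibroblasts / Quantity: 10000 cells per well / Medium: DMEM plus 2% serum, read in PBS / Reagent: labelled fibronectin 24 nM / Dosing: single dose, pinned / Times: 1 h cell attachment, overnight exposure to compound and label / Signal: fluorescence, ex 485 nm, em 525 nm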
EWS-Fli inh – EWS/Fli transcriptional activity inhibition | A673 NR0B1-luciferase reporter, viability-normalised | inhibition, % at 12.6 µM | 350,000 compounds, 0.67% hits | AID 651661;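 active = mean inhibition of at least 50% after viability correction, with every replicate also passing that limit; inconclusive = mean reaches 50% but only one of two replicates passes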;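 note: firefly luciferase signal divided by Alamar Blue viability fluorescence both relative to DMSO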
PAX8 reporter – lowers PAX8-driven luciferase in RMG-I cells; inhibition, % at 12.6 µM; RMG-I TPO-luciferase reporter, SteadyGlo, 24 h; 360,000 compounds, 1.2% hits;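 active = mean replicate inhibition at least 60% with every replicate also reaching 60%; inconclusive = only one of the two criteria is met; inactive = mean below 60% and not all replicates reaching 60%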;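 note: luciferase light reporting Pax8 driven TPO promoter activity; plate controls were median of neutral control wells for no effect and mitoxantrone controls for full effect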
AF4-AF9 inh – MLL-AF4/AF9 protein interaction inhibition. P42568. AlphaScreen, biotin-AF4 peptide binding to FLAG-AF9. inhibition, % at 10 µM. 350,000 compounds, 0.47% hits. AID 651704;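 active = every replicate reaching a set inhibition limit, whatever the replicate mean, cut at about 25% in these data; inconclusive = mean inhibition reaches that limit but some replicates miss it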;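 note: 0% = plate neutral control median and 100% = total signal loss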
Target sequence (P42568 whole entry, looked up): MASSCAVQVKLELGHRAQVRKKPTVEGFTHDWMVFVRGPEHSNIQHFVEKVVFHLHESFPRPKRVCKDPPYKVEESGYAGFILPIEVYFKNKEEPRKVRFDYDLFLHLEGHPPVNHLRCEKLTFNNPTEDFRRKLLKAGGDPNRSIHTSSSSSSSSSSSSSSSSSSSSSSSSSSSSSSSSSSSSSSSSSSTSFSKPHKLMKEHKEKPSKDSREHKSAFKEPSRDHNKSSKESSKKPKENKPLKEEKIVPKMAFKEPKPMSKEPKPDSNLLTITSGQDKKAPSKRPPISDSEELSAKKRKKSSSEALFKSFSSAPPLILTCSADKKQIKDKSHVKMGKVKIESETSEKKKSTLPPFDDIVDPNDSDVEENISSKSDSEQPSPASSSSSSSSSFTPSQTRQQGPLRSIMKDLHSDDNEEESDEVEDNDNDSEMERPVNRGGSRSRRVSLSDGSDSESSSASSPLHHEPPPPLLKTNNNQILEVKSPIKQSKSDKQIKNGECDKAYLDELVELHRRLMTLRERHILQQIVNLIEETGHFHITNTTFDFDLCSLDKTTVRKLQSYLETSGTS
Glyco luc inh – N-linked glycosylation inhibition. reporter increase, % at 12.5 µM. 360,000 compounds, 0.23% hits. D54 ERlucT glycosylation luciferase reporter, 24 h; percent of 100 nM tunicamycin response;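 active = mean luciferase reporter signal, scaled so untreated is 0 and the glycosylation-blocking control 100, at or above a set limit in every replicate; inconclusive = mean reaches the limit but not every replicate does; inactive = mean below the limit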;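 note: luciferase carries N-glycosylation sites so blocking glycosylation raises the light; 0% = median of neutral control wells and 100% = median of 100 nM tunicamycin wells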
* marks the source's active call; other numbers are inactive results; u = inconclusive; x = not tested or not shown; [ ] = remark or other dose.

SMILES | Env fusion inh | FN deposition inh | EWS-Fli inh | PAX8 reporter | AF4-AF9 inh | Glyco luc inh
COc1ccc2c3c(n(C)c2c1)[C@H](CO)N(C(=O)C1CCC1)CC31CCN(C(=O)CN(C)C)CC1 | x | x | -9.9 | -5.4 | -0.7 | x
COc1cccc(S(=O)(=O)N(C)C[C@@H]2OCc3ccccc3-c3ccccc3C(=O)N([C@H](C)CO)C[C@@H]2C)c1 | 35.0[16.7 µM] | 9.4 | -14.3 | -1.0 | 5.8 | x
O=C(CSc1nc2ccccc2c(=O)[nH]1)Nc1ccc(Br)cc1 | 12.7 | -1.5 | -4.7 | 6.2 | 0.5 | 0.8
CC(C)C#Cc1cnc2c(c1)C(=O)N([C@H](C)CO)C[C@H](C)[C@H](CN(C)Cc1cncnc1)O2 | x | x | 17.3 | -15.5 | -5.4 | x
CCC(=O)N(C)C[C@H]1Oc2ncc(-c3ccccc3C)cc2C(=O)N([C@@H](C)CO)C[C@@H]1C | 0.0[16.7 µM] | -10.5 | -6.8 | x | -3.5 | x
COc1cccc(Nc2nc(CN)cs2)n1 | 57.1* | 4.2 | 1.4 | 3.5 | 6.8 | 4.2
Cc1cc(-c2nnc3n2N=C(c2ccccc2)CS3)n[nH]1 | -12.6 | -7.3 | 2.8 | -5.7 | -0.8 | 2.7
O=C(/C=C/c1ccccc1Cl)Nc1cccc(S(=O)(=O)NC2=NCCCCC2)c1 | -55.9 | -1.4 | x | -31.3 | x | -0.3
C=C1CCN([C@@H](Cc2ccccc2)C(=O)NCCC(C)C)S(=O)(=O)c2ccccc21 | 83.7* | 11.0 | 7.6 | -3.5 | -0.7 | -4.5
C[C@H](CO)N1C[C@H](C)[C@H](CN(C)S(=O)(=O)c2ccc(C#N)cc2)Oc2ncc(C#Cc3ccc(C(F)(F)F)cc3)cc2C1=O | x | 0.2 | x | 74.3* | -1.7 | x
C[C@@H]1CN([C@H](C)CO)C(=O)c2cc(C#Cc3ccccc3F)cnc2O[C@H]1CN(C)S(=O)(=O)c1ccccc1F | 32.1[16.7 µM] | -3.0 | 0.5 | x | -0.9 | x
COc1ccccc1N1CCN(/N=C/C=C/c2ccccc2[N+](=O)[O-])CC1 | 9.5 | -1.3 | -11.0 | -15.0 | 48.3* | -0.3
O=C(Nc1ccccc1N1CCCC1)c1ccc([N+](=O)[O-])o1 | -8.2 | 8.6 | 28.4 | 76.7* | 17.4 | 16.3
O=S(=O)(c1ccc(F)cc1)N1CCC(n2cnc3ccccc32)CC1 | -14.6 | -9.2 | -0.5 | 2.2 | -1.4 | -4.0
CCOC(=O)c1cnc2c(ccc3ccccc32)c1NCCCN(C)C | -178.5 | 4.6 | -59.3 | -40.8 | 0.2 | 98.4*
CNS(=O)(=O)c1cccc(C(=O)OCC(=O)N2CCN(C(=O)c3ccco3)CC2)c1 | x | 3.6 | -0.2 | 35.1 | 3.9 | 0.1
C[C@H]1CN([C@@H](C)CO)C(=O)Cc2cc(NS(=O)(=O)c3ccc(Cl)cc3)ccc2O[C@H]1CN(C)Cc1ccc(C(F)(F)F)cc1 | 15.1[16.7 µM] | x | -11.0 | -17.0 | 0.4 | x
Oc1ccc(C[C@H]2CNC(=S)N2CC2CCCN2C[C@H](Cc2ccccc2)N2C[C@H](Cc3ccc(O)cc3)N(CC3CCCCC3)C2=S)cc1 (stereo not given in full) | -47.3 | -3.4 | 20.6 | 77.0* | 2.6 | -9.1
Cc1ccc(NC(=O)c2nc[nH]c2C(=O)NCCCCNC(=O)c2[nH]cnc2C(=O)Nc2ccc(C)cc2)cc1 | 49.7 | 11.6 | 17.7 | 80.3* | 1.7 | -6.2
C[C@@H]1CCCCO[C@H](CN(C)S(=O)(=O)c2ccc(Cl)cc2)[C@H](C)CN([C@H](C)CO)C(=O)c2cc(NS(=O)(=O)c3cccs3)ccc2O1 | 46.9[16.7 µM] | 9.3 | 19.8 | 20.1 | 1.5 | x
COc1ccc([Si](C)(C)[C@@H]2[C@@H](CCO)O[C@]3(C(=O)N(Cc4ccc(NC(=O)[C@H](C)O)cc4)c4ccccc43)[C@H]2C)cc1 | 35.1[16.7 µM] | x | 22.9 | 101.1* | -4.3 | x
Oc1ccc(Br)cc1C=Nc1ccc(Cl)cc1 | -16.8 | -1.2 | 5.5 | 4.6 | -2.2 | 1.8
C=CCN1C(=O)[C@]2(O[C@H](CCO)[C@@H]([Si](C)(C)c3ccc(OC)cc3)[C@@H]2C)c2cc(I)ccc21 | 49.3[16.7 µM] | x | 29.7 | 105.3* | 2.0 | x
CC(C)(C)C(=O)Nc1ccc(NC(=O)c2ccco2)nc1 | 63.0* | 4.9 | 88.0* | 109.2* | -4.3 | -19.4
C=CCC[C@H](Cc1ccc(F)cc1)C(=O)O[C@H](CNC(=O)[C@@H](CC=C)CC(=O)N(CCO)Cc1ccccc1)c1ccccc1 | 129.2* | 4.7 | 7.8 | 46.6 | -1.0 | -3.8
